ChEMBL document CHEMBL3044673, “Design, synthesis and insecticidal activity of novel phenylpyrazoles containing a 2,2,2-trichloro-1-alkoxyethyl moiety” (2010)

Tests used:
Assay type in all cases: functional
Culex pipiens pallens [1] = test: Insecticidal activity against Culex pipiens pallens (mosquito) assessed as insect mortality at 50 ug/kg measured 1 day post compound treatment; settings: 24 h
In short: (§1)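 Fourth-instar Culex pipiens pallens larvae, 20 per test, were laboratory-reared and placed in 100 mL of test solution made by adding 1 mL of compound dilution to 99 mL of water. Tests were held at 25±1 °C, percentage mortality was scored 1 day after treatment, and each test was run three times.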

Culex pipiens pallens [2] = test: Insecticidal activity against Culex pipiens pallens (mosquito) assessed as insect mortality at 100 ug/kg measured 1 day post compound treatment; settings: for mortality at 0.1 mg/kg: Culex pipiens, 24 h; in short: as §1
Plutella xylostella [3] = test: Insecticidal activity against Plutella xylostella (diamondback moth) grown on compound pre-treated fresh cabbage leaves assessed as insect mortality at 10 mg/kg measured 3 days post compound treatment by leaf-dip method; settings: for mortality: 10 mg/kg; for mortality at 10 mg/kg: Plutella xylostella
In short: (§2)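 Leaf-dip stomach-toxicity assay on laboratory-reared diamondback moth. Test solutions came from a 200 mg L^-1 stock in dimethylformamide, diluted with water containing TW-20. Control leaves were treated with water and dimethylformamide. Tests were held at 25±1 °C, percentage mortality was scored 3 days after treatment, and each treatment was run three times.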

Aphis craccivora [4] = test: Insecticidal activity against Aphis craccivora (cowpea aphid) infested tender soybean shoots exposed to 5 mg/kg test compound solution assessed as insect mortality measured 24 hr post compound treatment; settings: for mortality: 5 mg/kg; for mortality at 5 mg/kg: Aphis craccivora, 24 h
In short: (§3)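 Soybean tender shoots carrying 60 aphids were dipped in test solutions. Solutions were made from a 200 mg L^-1 stock in dimethylformamide, diluted with water containing TW-20. Insects were laboratory-reared, tests were held at 25±1 °C, and mortality was scored.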

Aphis craccivora [5] = test: Insecticidal activity against Aphis craccivora (cowpea aphid) infested tender soybean shoots exposed to 10 mg/kg test compound solution assessed as insect mortality measured 24 hr post compound treatment; settings: for mortality at 10 mg/kg: Aphis craccivora, 24 h; in short: as §3
Plutella xylostella [6] = test: Insecticidal activity against Plutella xylostella (diamondback moth) grown on compound pre-treated fresh cabbage leaves assessed as insect mortality at 5 mg/kg measured 3 days post compound treatment by leaf-dip method; settings: for mortality: 5 mg/kg; for mortality at 5 mg/kg: Plutella xylostella; in short: as §2
Plutella xylostella [7] = test: Insecticidal activity against Plutella xylostella (diamondback moth) grown on compound pre-treated fresh cabbage leaves assessed as insect mortality at 100 mg/kg measured 3 days post compound treatment by leaf-dip method; in short: as §2
Plutella xylostella [8] = test: Insecticidal activity against Plutella xylostella (diamondback moth) grown on compound pre-treated fresh cabbage leaves assessed as insect mortality at 200 mg/kg measured 3 days post compound treatment by leaf-dip method; in short: as §2
Aphis craccivora [9] = test: Insecticidal activity against Aphis craccivora (cowpea aphid) infested tender soybean shoots exposed to 25 mg/kg test compound solution assessed as insect mortality measured 24 hr post compound treatment; in short: as §3
Plutella xylostella [10] = test: Insecticidal activity against Plutella xylostella (diamondback moth) grown on compound pre-treated fresh cabbage leaves assessed as insect mortality at 50 mg/kg measured 3 days post compound treatment by leaf-dip method; in short: as §2
Aphis craccivora [11] = test: Insecticidal activity against Aphis craccivora (cowpea aphid) infested tender soybean shoots exposed to 2.5 mg/kg test compound solution assessed as insect mortality measured 24 hr post compound treatment; settings: for mortality at 2.5 mg/kg: Aphis craccivora, 24 h; in short: as §3
Plutella xylostella [12] = test: Insecticidal activity against Plutella xylostella (diamondback moth) grown on compound pre-treated fresh cabbage leaves assessed as insect mortality at 2.5 mg/kg measured 3 days post compound treatment by leaf-dip method; in short: as §2
Aphis craccivora [13] = test: Insecticidal activity against Aphis craccivora (cowpea aphid) infested tender soybean shoots exposed to 200 mg/kg test compound solution assessed as insect mortality measured 24 hr post compound treatment; in short: as §3
Aphis craccivora [14] = test: Insecticidal activity against Aphis craccivora (cowpea aphid) infested tender soybean shoots exposed to 100 mg/kg test compound solution assessed as insect mortality measured 24 hr post compound treatment; in short: as §3
Plutella xylostella [15] = test: Insecticidal activity against Plutella xylostella (diamondback moth) grown on compound pre-treated fresh cabbage leaves assessed as insect mortality at 25 mg/kg measured 3 days post compound treatment by leaf-dip method; settings: for mortality at 25 mg/kg: Plutella xylostella; in short: as §2
Aphis craccivora [16] = test: Insecticidal activity against Aphis craccivora (cowpea aphid) infested tender soybean shoots exposed to 50 mg/kg test compound solution assessed as insect mortality measured 24 hr post compound treatment; in short: as §3
Culex pipiens pallens [17] = test: Insecticidal activity against Culex pipiens pallens (mosquito) assessed as insect mortality at 25 ug/kg measured 1 day post compound treatment; settings: 24 h; in short: as §1
Culex pipiens pallens [18] = test: Insecticidal activity against Culex pipiens pallens (mosquito) assessed as insect mortality at 10 ug/kg measured 1 day post compound treatment; settings: 24 h; in short: as §1

Compound	mortality at 0.05 mg/kg (Culex pipiens pallens [1]) [%]	mortality (Culex pipiens pallens [2]) [%]	mortality at 100 mg/kg (Plutella xylostella [7]) [%]	mortality at 200 mg/kg (Plutella xylostella [8]) [%]	mortality at 25 mg/kg (Aphis craccivora [9]) [%]	mortality at 50 mg/kg (Plutella xylostella [10]) [%]	mortality at 10 mg/kg (Plutella xylostella [3]) [%]	mortality at 2.5 mg/kg (Aphis craccivora [11]) [%]	mortality at 2.5 mg/kg (Plutella xylostella [12]) [%]	mortality at 5 mg/kg (Aphis craccivora [4]) [%]	mortality at 200 mg/kg (Aphis craccivora [13]) [%]	mortality at 100 mg/kg (Aphis craccivora [14]) [%]	mortality at 25 mg/kg (Plutella xylostella [15]) [%]	mortality at 10 mg/kg (Aphis craccivora [5]) [%]	mortality at 50 mg/kg (Aphis craccivora [16]) [%]	mortality at 5 mg/kg (Plutella xylostella [6]) [%]	mortality at 0.1 mg/kg (Culex pipiens pallens [2]) [%]	mortality at 0.025 mg/kg (Culex pipiens pallens [17]) [%]	other results
C[S+]([O-])c1c(C#N)nn(-c2c(Cl)cc(C(F)(F)F)cc2Cl)c1NC(OCCCl)C(Cl)(Cl)Cl (stereo in doubt; 7e-1)	40	100	–	–	–	–	–	–	–	–	–	–	–	–	–	–	–	–	mortality (Plutella xylostella [3]): 81%; mortality (Aphis craccivora [4]): 61%; mortality (Aphis craccivora [5]; 10 mg/kg): 96%; mortality (Plutella xylostella [6]): 60%
C[S+]([O-])c1c(C#N)nn(-c2c(Cl)cc(C(F)(F)F)cc2Cl)c1NC(OCCF)C(Cl)(Cl)Cl (stereo in doubt; 7d-2)	–	50	100	100	100	100	76	46	0	70	100	100	89	100	100	54	–	–	–
C[S+]([O-])c1c(C#N)nn(-c2c(Cl)cc(C(F)(F)F)cc2Cl)c1NC(OCCCl)C(Cl)(Cl)Cl (stereo in doubt; 7e-2)	–	50	100	100	100	100	79	0	0	68	100	100	100	100	100	56	–	–	–
CC[S+]([O-])c1c(C#N)nn(-c2c(Cl)cc(C(F)(F)F)cc2Cl)c1NC(OCCCl)C(Cl)(Cl)Cl (stereo not drawn)	0	–	100	100	100	100	32	–	–	0	100	100	46	48	100	0	100	–	–
CCOC(Nc1c([S+]([O-])CC)c(C#N)nn1-c1c(Cl)cc(C(F)(F)F)cc1Cl)C(Cl)(Cl)Cl (stereo not drawn)	100	–	100	100	100	100	72	0	0	81	100	100	100	100	100	29	100	40	–
CC[S+]([O-])c1c(C#N)nn(-c2c(Cl)cc(C(F)(F)F)cc2Cl)c1NC(OCCF)C(Cl)(Cl)Cl (stereo not drawn)	20	–	100	100	100	91	30	43	–	73	100	100	46	100	100	0	100	–	–
CC[S+]([O-])c1c(C#N)nn(-c2c(Cl)cc(C(F)(F)F)cc2Cl)c1NC(OC)C(Cl)(Cl)Cl (stereo not drawn)	100	–	100	100	96	86	0	0	–	76	100	100	31	87	100	–	100	0	–
CSc1c(C#N)nn(-c2c(Cl)cc(C(F)(F)F)cc2Cl)c1NC(OCCF)C(Cl)(Cl)Cl (stereo not drawn)	100	–	100	100	74	100	89	0	34	28	100	100	100	62	100	81	100	100	mortality at 0.01 mg/kg (Culex pipiens pallens [18]): 40%
CCOC(Nc1c([S+](C)[O-])c(C#N)nn1-c1c(Cl)cc(C(F)(F)F)cc1Cl)C(Cl)(Cl)Cl (stereo not drawn)	100	–	100	100	100	100	85	0	0	63	100	100	100	85	100	63	100	30	–
C[S+]([O-])c1c(C#N)nn(-c2c(Cl)cc(C(F)(F)F)cc2Cl)c1NC(OCCF)C(Cl)(Cl)Cl (stereo in doubt; 7d-1)	–	20	–	–	–	–	–	–	–	–	–	–	–	–	–	–	–	–	mortality (Plutella xylostella [3]): 77%; mortality (Aphis craccivora [11]; 2.5 mg/kg): 43%; mortality (Aphis craccivora [4]): 72%; mortality (Plutella xylostella [15]; 25 mg/kg): 92%; mortality (Plutella xylostella [6]): 56%
